Key:
PC-12 [1] = experiment: Neuroprotection against H2O2-induced cell death in rat PC12 cells assessed as cell viability at 5 uM preincubated for 3 hrs followed by H2O2 stimulation measured after 2 hrs by MTT assay (reference value: 25.2 to 41.8%); format: functional; details: read-out: Activity
PC-12 [2] = experiment: Neuroprotection against H2O2-induced cell death in rat PC12 cells assessed as cell viability at 0.1 uM preincubated for 3 hrs followed by H2O2 stimulation measured after 2 hrs by MTT assay (reference value: 25.2 to 41.8%); format: functional; details: read-out: Activity
PC-12 [3] = experiment: Neuroprotection against H2O2-induced cell death in rat PC12 cells assessed as cell viability at 1 uM preincubated for 3 hrs followed by H2O2 stimulation measured after 2 hrs by MTT assay (reference value: 25.2 to 41.8%); format: functional; details: read-out: Activity
Cholinesterase = Cholinesterase (Equus caballus, UniProt P81908); experiment: Inhibition of equine serum BuChE using butyrylthiocholine iodide as substrate pretreated for 5 mins followed by substrate addition by Ellman's method
Chain of Cholinesterase (P81908 whole entry): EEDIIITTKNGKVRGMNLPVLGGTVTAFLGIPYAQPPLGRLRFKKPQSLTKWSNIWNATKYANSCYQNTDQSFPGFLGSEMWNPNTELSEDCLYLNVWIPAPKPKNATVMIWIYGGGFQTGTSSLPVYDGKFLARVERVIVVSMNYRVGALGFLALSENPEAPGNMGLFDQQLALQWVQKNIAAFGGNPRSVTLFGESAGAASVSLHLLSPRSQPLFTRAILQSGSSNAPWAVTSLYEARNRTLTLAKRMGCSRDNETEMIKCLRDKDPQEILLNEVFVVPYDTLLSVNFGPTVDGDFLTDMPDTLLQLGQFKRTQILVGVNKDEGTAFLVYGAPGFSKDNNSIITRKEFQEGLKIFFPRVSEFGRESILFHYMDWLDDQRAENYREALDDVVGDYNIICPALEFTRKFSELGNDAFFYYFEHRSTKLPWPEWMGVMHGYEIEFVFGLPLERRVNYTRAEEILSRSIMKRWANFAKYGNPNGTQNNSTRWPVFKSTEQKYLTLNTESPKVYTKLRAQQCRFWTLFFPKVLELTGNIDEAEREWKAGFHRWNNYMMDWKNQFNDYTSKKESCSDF
In short: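 Ellman assay with horse serum BuChE (5 IU/mL) in 0.1 M phosphate buffer pH 8.0 with DTNB. Compound was preincubated with enzyme 5 min, then butyrylthiocholine iodide was added. Absorbance read at 412 nm. IC50 from a log concentration vs % inhibition curve; triplicate runs.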

Acetylcholinesterase = Acetylcholinesterase (Electrophorus electricus, UniProt O42275); experiment: Inhibition of electric eel AChE using acetylthiocholine iodide as substrate pretreated for 5 mins followed by substrate addition by Ellman's method
Chain of Acetylcholinesterase (O42275 whole entry): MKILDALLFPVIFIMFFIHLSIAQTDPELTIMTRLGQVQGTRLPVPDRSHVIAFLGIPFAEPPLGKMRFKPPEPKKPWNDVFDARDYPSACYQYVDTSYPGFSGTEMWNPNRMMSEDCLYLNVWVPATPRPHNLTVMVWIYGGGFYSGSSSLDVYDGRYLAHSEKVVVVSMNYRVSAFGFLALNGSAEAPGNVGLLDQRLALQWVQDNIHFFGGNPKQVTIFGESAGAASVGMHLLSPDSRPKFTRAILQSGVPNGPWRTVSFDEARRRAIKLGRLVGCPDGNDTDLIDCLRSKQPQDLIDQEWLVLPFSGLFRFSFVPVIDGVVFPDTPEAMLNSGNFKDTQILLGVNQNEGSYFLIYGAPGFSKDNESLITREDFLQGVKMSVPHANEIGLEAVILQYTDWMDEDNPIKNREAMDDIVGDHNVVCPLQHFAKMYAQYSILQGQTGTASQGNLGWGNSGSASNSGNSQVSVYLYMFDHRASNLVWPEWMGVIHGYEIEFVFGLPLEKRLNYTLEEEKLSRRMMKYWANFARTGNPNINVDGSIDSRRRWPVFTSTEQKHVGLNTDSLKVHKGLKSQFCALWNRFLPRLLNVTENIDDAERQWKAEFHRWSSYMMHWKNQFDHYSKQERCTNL

PC-12 [4] = experiment: Neuroprotection against H2O2-induced cell death in rat PC12 cells assessed as cell viability at 20 uM preincubated for 3 hrs followed by H2O2 stimulation measured after 2 hrs by MTT assay (reference value: 25.2 to 41.8%); format: functional; details: read-out: Activity
PC-12 [5] = experiment: Neuroprotection against H2O2-induced cell death in rat PC12 cells assessed as cell viability at 50 uM preincubated for 3 hrs followed by H2O2 stimulation measured after 2 hrs by MTT assay (reference value: 25.2 to 41.8%); format: functional; details: read-out: Activity
PC-12 [6] = experiment: Neuroprotection against H2O2-induced cell death in rat PC12 cells assessed as increase in cell viability preincubated for 3 hrs followed by H2O2 stimulation measured after 2 hrs by MTT assay; format: functional, cell-based
[7] = Inhibition of soybean 15-LOX assessed as reduction in conversion of linoleic acid to 13-hydroperoxylinoleic acid by spectrophotometric method; design: species or system Glycine max
In short: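 Soybean lipoxygenase type 1-B (final 167 U/mL) with compound (DMSO stock diluted in 0.1 M phosphate buffer pH 8) and linoleic acid (134 mM in ethanol) at room temperature. Formation of 13-hydroperoxylinoleic acid followed spectrophotometrically at 234 nm.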

PC-12 [8] = experiment: Neuroprotection against H2O2-induced cell death in rat PC12 cells assessed as cell viability at 10 uM preincubated for 3 hrs followed by H2O2 stimulation measured after 2 hrs by MTT assay (reference value: 25.2 to 41.8%); format: functional; details: read-out: Activity

SMILES | viability at 5 µM (PC-12 [1]) [%] | viability at 0.1 µM (PC-12 [2]) [%] | viability at 1 µM (PC-12 [3]) [%] | IC50 (Cholinesterase) [µM] | IC50 (Acetylcholinesterase) [µM] | viability at 20 µM (PC-12 [4]) [%] | viability at 50 µM (PC-12 [5]) [%] | Activity (PC-12 [6]) | IC50 [7] [µM] | viability at 10 µM (PC-12 [8]) [%]
COc1ccc(-c2cc3ccc(OCCCCn4cc(CNC(=O)CCCCC5CCSS5)nn4)cc3oc2=O)cc1OC (stereo not drawn) | 57.2 | 40.7 | 53 | > 100 | > 100 | 68.4 | 71.9 | Dose-dependent effect | > 100 | 64
CCOC(=O)c1cc2ccc(OCCCCCn3cc(CNC(=O)CCCCC4CCSS4)nn3)cc2oc1=O (stereo not drawn) | 36.4 | 34.4 | 35.1 | > 100 | 59.7 | 39.5 | 40.7 | Dose-dependent effect | > 100 | 38.3
O=C(CCCCC1CCSS1)NCc1cn(CCCCCOc2ccc3ccc(=O)oc3c2)nn1 (stereo not drawn) | 64.5 | 46.3 | 57.2 | > 100 | 70.6 | 78.5 | 84.9 | Dose-dependent effect | > 100 | 71.3
Cc1cc(=O)oc2cc(OCCCCCn3cc(CNC(=O)CCCCC4CCSS4)nn3)ccc12 (stereo not drawn) | 61 | 45.6 | 56.5 | > 100 | > 100 | 70.3 | 73.7 | Dose-dependent effect | > 100 | 66.3
O=C(CCCCC1CCSS1)NCc1cn(CCCCCOc2ccc3cc(-c4ccccc4)c(=O)oc3c2)nn1 (stereo not drawn) | 28 | 35.5 | 30.7 | > 100 | > 100 | 20.7 | 17.7 | – | > 100 | 26.3
CC(=O)c1cc2ccc(OCCCn3cc(CNC(=O)CCCCC4CCSS4)nn3)cc2oc1=O (stereo not drawn) | 37.5 | 34.6 | 35.5 | > 100 | 54.6 | 39.8 | 40.7 | Dose-dependent effect | > 100 | 38
O=C(CCCCC1CCSS1)NCc1cn(CCCCOc2ccc3cc(-c4ccccc4)c(=O)oc3c2)nn1 (stereo not drawn) | 32.8 | 38.6 | 34.8 | > 100 | > 100 | 26 | 20.5 | – | > 100 | 30.5
O=C(CCCCC1CCSS1)NCc1cn(CCCOc2ccc3cc(C(=O)O)c(=O)oc3c2)nn1 (stereo not drawn) | 57 | 43.4 | 52.1 | > 100 | > 100 | 66.8 | 73.5 | Dose-dependent effect | > 100 | 59.9
COc1ccc(-c2cc3ccc(OCCCn4cc(CNC(=O)CCCCC5CCSS5)nn4)cc3oc2=O)cc1 (stereo not drawn) | 52.8 | 42 | 47.4 | > 100 | 40.2 | 62 | 65.7 | Dose-dependent effect | > 100 | 57.6
O=c1c(O)c(-c2ccc(O)c(O)c2)oc2cc(O)cc(O)c12 [QUERCETIN] | 47.3 | 36.2 | 40.7 | – | – | 56.9 | 58.8 | – | – | 53.7
CC(=O)c1cc2ccc(OCCCCCn3cc(CNC(=O)CCCCC4CCSS4)nn3)cc2oc1=O (stereo not drawn) | 22.2 | 28.9 | 27.4 | > 100 | > 100 | 20.7 | 18.2 | – | > 100 | 20.8
